High-throughput results (PubChem)
The sample as a whole holds a higher share of hits than the screen did.
CHOP inh: blocks CHOP induction under ER stress; CHO-K1 CHOP-promoter luciferase, tunicamycin-induced, 15-18 h; inhibition, % at 10 µM; 3.8% of 220,000 active;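 active means compounds that reduced the stress-induced luciferase reporter signal by more than about 70% of percent inhibition, limit read from the data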;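 further: 0% = tunicamycin plus vehicle and 100% = wells without tunicamycin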
Jurkat NFkB inh: inhibitors of the PMA/ionomycin-induced NF-kB reporter in Jurkat cells. PMA/ionomycin-induced NF-kB luciferase reporter, luminescence. inhibition, % at 4 µM. AID 435003. 0.53% of 330,000 active; in the data active means inhibition above about 50%
UPR CHOP act: apoptotic UPR (CHOP) activation | CHO-CHOP luciferase reporter, luminescence; percent of tunicamycin response over DMSO baseline | activation, % at 10 µM | 0.34% of 330,000 active | AID 449763;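 active means at 10 µM dose, activation of 40% or more, normalized to positive control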;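 further: 100% = tunicamycin at 10 µg/mL and 0% = DMSO alone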
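Assay system: CHO-CHOP cells, stable luciferase reporter of PERK-eIF2a-CHOP signalling / Buffer or medium: F12 plus 10% serum / Compound dosing: one dose, 10 µM in 0.5% DMSO / Times: 6 h compound treatment, 37 °C / Technique: luciferase luminescence / Read-out: % reporter activation, DMSO baseline versus tunicamycin full activation / Benchmarks: tunicamycin and DMSO controls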
UPR XBP1 act: activators of adaptive arm of unfolded protein response (XBP1); CHO-XBP1 luciferase reporter, IRE1-XBP1 UPR activation, luminescence; percent of tunicamycin response, DMSO as zero; 0.33% of 330,000 active; activation, % at 20 µM;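 active means versus positive control, 20 µM dose yields 30% or more activation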;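 further: 100% = tunicamycin at 10 µg/mL and 0% = DMSO only wells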
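Material: CHO cell line with stable XBP1 luciferase reporter; buffer or medium: F12 medium containing 10% fetal bovine serum; compound: single point, 20 µM final compound, 1% DMSO; incubation: 6 h treatment, 37 °C; measured by: glow luminescence from Steady-Glo reagent; evaluation: activation, % of tunicamycin; control set: tunicamycin high, DMSO low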
697 NFkB inh: inhibitors of the PMA/ionomycin-induced NF-kB reporter in 697 B cells; AID 435022; inhibition, % at 4 µM; 0.33% of 330,000 active; 697 B-cell NF-kB luciferase reporter, 16 h; in the data active means inhibition above about 35%
697 NFkB conf: inhibitors of the PMA/ionomycin-induced NF-kB reporter in 697 B cells, retest; shares compounds with 697 NFkB inh; 697 B-cell NF-kB luciferase, 16 h; inhibition, % at 4 µM; 35% of 2,000 active; in the data active means inhibition mostly above about 28%, no sharp cut-off; inactive means mostly below about 22%
An asterisk follows results filed as active.

How did Cc1ccc(C(=O)NNC(=O)COC(=O)COc2ccccc2C#N)cc1 do in these assays?
Jurkat NFkB inh: -6; UPR CHOP act: -1; UPR XBP1 act: 2; 697 NFkB inh: 4

Results for COC(=O)c1ccccc1NC(=S)NC(=O)c1ccc2c(c1)OCO2 ?
Jurkat NFkB inh: 1; UPR CHOP act: 1; UPR XBP1 act: -3; 697 NFkB inh: 46*; 697 NFkB conf: 9

Results for O=C(COC(=O)C1CCN(S(=O)(=O)c2ccc3c(c2)OCCO3)CC1)NC1CCCCC1 ?
Jurkat NFkB inh: 8; UPR CHOP act: -1; UPR XBP1 act: -3; 697 NFkB inh: 36*; 697 NFkB conf: 10

How did CCCCc1cc(=O)oc2cc(OCC(=O)N(CC)CC)ccc12 do in these assays?
CHOP inh: 4; Jurkat NFkB inh: 9; UPR CHOP act: 3; UPR XBP1 act: -4; 697 NFkB inh: 39*; 697 NFkB conf: 21

What do the screens show for `Cc1ccc2nc(Cl)c(/C=N/Nc3ccc(C(=O)O)cc3)cc2c1`?
CHOP inh: 23; Jurkat NFkB inh: -144; UPR CHOP act: 2; UPR XBP1 act: -3; 697 NFkB inh: -490; 697 NFkB conf: -383

What do the screens show for `CNC(=O)COC(=O)c1cccnc1SC`?
CHOP inh: -5; Jurkat NFkB inh: 5; UPR CHOP act: -2; UPR XBP1 act: -2; 697 NFkB inh: 35*; 697 NFkB conf: 12

Results for CCOc1ccccc1NC(=O)c1nc[nH]c1C(=O)Nc1ccccc1OCC ?
CHOP inh: 60; Jurkat NFkB inh: 28; UPR CHOP act: 3; UPR XBP1 act: 6; 697 NFkB inh: -30

What do the screens show for `COc1ccc(C(=O)N2CCN(c3ccccc3OC)CC2)cc1`?
CHOP inh: 1; Jurkat NFkB inh: 13; UPR CHOP act: 3; UPR XBP1 act: -2; 697 NFkB inh: -6

What do the screens show for `CC(=O)/C(C#N)=C1\NC(=O)C(Cc2ccccc2Cl)S1` (centres undefined)?
CHOP inh: 32; Jurkat NFkB inh: -28; UPR CHOP act: 0; UPR XBP1 act: -3; 697 NFkB inh: inactive; 697 NFkB conf: inactive

Results for CCSC1=C(C#N)C(c2ccc(Cl)cc2)C2=C(CCCC2=O)N1 (centres undefined) ?
CHOP inh: 64; Jurkat NFkB inh: 4; UPR CHOP act: -4; UPR XBP1 act: -2; 697 NFkB inh: 35*; 697 NFkB conf: 13

How did CNC(=O)C1=C(C)Nc2nc3ccccc3n2C1c1ccc(F)cc1 (centres undefined) do in these assays?
CHOP inh: 1; Jurkat NFkB inh: 6; UPR CHOP act: -2; UPR XBP1 act: -2; 697 NFkB inh: 18

How did CCc1nn(CC(=O)N(C)C2CCCCC2)c(=O)c2cc3cc(C)ccc3n12 do in these assays?
Jurkat NFkB inh: 0; UPR CHOP act: 3; UPR XBP1 act: -4; 697 NFkB inh: -20

What do the screens show for `CC1(c2ccc(OC(F)F)cc2)NC(=O)N(CC(=O)c2ccc3c(c2)OCO3)C1=O` (centres undefined)?
Jurkat NFkB inh: -2; UPR CHOP act: 1; UPR XBP1 act: -3; 697 NFkB inh: 21

How did O=C(Nc1ccccc1)NC1CCCCCCC1 do in these assays?
Jurkat NFkB inh: -65; UPR CHOP act: 2; UPR XBP1 act: 1; 697 NFkB inh: -42

What do the screens show for `CC(C)(C)c1ccc(/C=C(\C#N)C(=O)NCCN2CCOCC2)cc1`?
CHOP inh: 1; Jurkat NFkB inh: -7; UPR CHOP act: 1; UPR XBP1 act: -1; 697 NFkB inh: 18

What do the screens show for `CC(=O)/C(C#N)=C1\NC(=O)C(Cc2ccc(C)c(C)c2)S1` (centres undefined)?
CHOP inh: 11; Jurkat NFkB inh: 2; UPR CHOP act: 2; UPR XBP1 act: 1; 697 NFkB inh: inactive; 697 NFkB conf: inactive

What do the screens show for `CN(CC1CCCO1)S(=O)(=O)c1ccc(C(=O)Nc2nc3cc4c(cc3s2)OCO4)cc1` (centres undefined)?
Jurkat NFkB inh: 26; UPR CHOP act: 1; UPR XBP1 act: -1; 697 NFkB inh: 62*; 697 NFkB conf: 65*

What do the screens show for `COc1ccc2[nH]c(=O)c(CN(Cc3cccs3)Cc3nnnn3C(C)(C)C)cc2c1`?
CHOP inh: 47; Jurkat NFkB inh: -27; UPR CHOP act: 3; UPR XBP1 act: 0; 697 NFkB inh: -35

How did CCOC(=O)C1CCN(C(=O)c2ccc(OCC(=O)Nc3ccc(OCC)cc3)c(OC)c2)CC1 do in these assays?
Jurkat NFkB inh: 10; UPR CHOP act: 3; UPR XBP1 act: -1; 697 NFkB inh: -5

How did Clc1cccc(C2CCN(Cc3nc(COc4ccccc4)no3)C2)c1 (centres undefined) do in these assays?
CHOP inh: 4; Jurkat NFkB inh: 9; UPR CHOP act: 0; UPR XBP1 act: 1; 697 NFkB inh: 0

Results for COc1cccc(NC(=O)c2c(F)cccc2F)c1 ?
Jurkat NFkB inh: 42; UPR CHOP act: 1; UPR XBP1 act: 2; 697 NFkB inh: 39*; 697 NFkB conf: 27

How did COc1cccc(/C=N\NC(=O)c2sc(N)nc2C)c1OC do in these assays?
CHOP inh: 12; Jurkat NFkB inh: 2; UPR CHOP act: 1; UPR XBP1 act: 0; 697 NFkB inh: 39*; 697 NFkB conf: 8

What do the screens show for `Cc1ccc(S(=O)(=O)N2CCN(C(=O)COC(=O)COc3cccc4c3OC(C)(C)C4)CC2)cc1`?
Jurkat NFkB inh: 13; UPR CHOP act: 2; UPR XBP1 act: -1; 697 NFkB inh: 22

What do the screens show for `O=C(c1ccco1)N1c2ccccc2Sc2ccccc21`?
CHOP inh: 57; Jurkat NFkB inh: 0; UPR CHOP act: 2; UPR XBP1 act: -2; 697 NFkB inh: -7

How did Cc1noc(C)c1S(=O)(=O)N(C)C[C@H]1Oc2ccc(NS(=O)(=O)c3ccccc3)cc2C(=O)N([C@H](C)CO)C[C@@H]1C do in these assays?
Jurkat NFkB inh: -5; UPR CHOP act: 1; UPR XBP1 act: -4; 697 NFkB inh: 0

Results for CN1CCN(CCCNC(=O)CCC(=O)N2CCOc3ccccc32)CC1 ?
Jurkat NFkB inh: 3; UPR CHOP act: 0; UPR XBP1 act: -1; 697 NFkB inh: -14

What do the screens show for `CCn1cnc2cc(NCc3ccc(OC)cc3)ccc21`?
CHOP inh: 9; Jurkat NFkB inh: -53; UPR CHOP act: 3; UPR XBP1 act: 4; 697 NFkB inh: -41

How did Cc1cc(Cl)ccc1OCC(=O)Nc1ccccc1CO do in these assays?
CHOP inh: 25; Jurkat NFkB inh: -22; UPR CHOP act: 5; UPR XBP1 act: 4; 697 NFkB inh: -38

Results for COc1cc2c(=O)n(CCC(=O)NCC3CCCO3)c(=O)n(CC(=O)Nc3ccc(C)cc3C)c2cc1OC (centres undefined) ?
Jurkat NFkB inh: -3; UPR CHOP act: 0; UPR XBP1 act: -3; 697 NFkB inh: -3

What do the screens show for `COc1ccc(CNC(=O)C(=O)NCCCn2ccnc2)cc1`?
CHOP inh: 9; Jurkat NFkB inh: 0; UPR CHOP act: 0; UPR XBP1 act: -4; 697 NFkB inh: 38*; 697 NFkB conf: 20

What do the screens show for `CCOc1cc(/C=C/C(=O)OCC(=O)NCC2CCCO2)cc(Cl)c1OC` (centres undefined)?
Jurkat NFkB inh: -5; UPR CHOP act: -1; UPR XBP1 act: -5; 697 NFkB inh: -15
